Assay results taken from ChEMBL document CHEMBL1250501, “Anti-tubercular agents. Part 5: synthesis and biological evaluation of benzothiadiazine 1,1-dioxide based congeners” (Eur J Med Chem, 2010).
≈ marks a conversion by molar mass, not a printed value. Calls of active or inactive are those of the source. The calls are words filed in the database; no cut-off is given here.

Columns and labels:
[1] = tested on: Mycobacterium tuberculosis; test: Antimycobacterial activity against Mycobacterium tuberculosis H37Rv after 3 to 4 weeks by broth microdilution assay; type: functional
Method in brief: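 MIC by broth microdilution on compounds active in a single-concentration primary screen. Plates incubated 3–4 weeks at 37 °C in a CO₂ incubator. Wells read visually for absence of growth turbidity.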

[2] = tested on: Mycobacterium tuberculosis; test: Antimycobacterial activity against Mycobacterium tuberculosis H37Rv infected in BALB/c mouse lung assessed as reduction of bacterial load at 10 mg/kg, po administered 1 week after infection measured after 4 weeks; type: functional
Method in brief: (§1)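 Female BALB/c mice, 6 weeks old, 20–22 g, acclimatised one week. Infected intranasally with about 1.5 × 10⁶ CFU of H37Rv grown 10 days in 7H9/ADC. Treatment began 1 week post-infection, given orally in 50% PEG in water, for 4 weeks. Lungs and spleens homogenised in saline with 0.05% Tween 80. Duplicate 10-fold dilutions plated on 7H10/OADC, 37 °C, 5% CO₂, 4–6 weeks. Result expressed as log₁₀ CFU per organ versus untreated controls.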

[3] = Cytotoxicity against mouse AML-12 cells assessed as cell viability at 2 ug/ml after 24 hrs by MTT assay; type: cell-based; conditions: read-out: Activity
Method in brief: (§2)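 AML-12 hepatocytes in 96-well format, in DMEM with 10% FCS. Exposed to test material at 2–100 µg/mL for 24 h at 37 °C in CO₂. MTT then added for 3 h and formazan formation read. Percentage cytotoxicity calculated relative to untreated cells.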

[4] = Cytotoxicity against mouse AML-12 cells assessed as cell viability at 10 ug/ml after 24 hrs by MTT assay; type: cell-based; conditions: read-out: Activity; method in brief: as §2
[5] = tested on: Mycobacterium tuberculosis; test: Antimycobacterial activity against Mycobacterium tuberculosis H37Rv infected in BALB/c mouse lung assessed as reduction of bacterial load at 25 mg/kg, po administered 1 week after infection measured after 4 weeks; type: functional; method in brief: as §1
[6] = Cytotoxicity against mouse AML-12 cells assessed as cell viability at 25 ug/ml after 24 hrs by MTT assay; type: cell-based; conditions: read-out: Activity; method in brief: as §2
[7] = Cytotoxicity against mouse AML-12 cells assessed as cell viability at 5 ug/ml after 24 hrs by MTT assay; type: cell-based; conditions: read-out: Activity; method in brief: as §2
[8] = Cytotoxicity against mouse AML-12 cells assessed as cell viability at 100 ug/ml after 24 hrs by MTT assay; type: cell-based; conditions: read-out: Activity; method in brief: as §2
[9] = tested on: Mycobacterium tuberculosis; test: Antimycobacterial activity against Mycobacterium tuberculosis H37Rv infected in BALB/c mouse spleen assessed as reduction of bacterial load at 25 mg/kg, po administered 1 week after infection measured after 4 weeks; type: functional; method in brief: as §1
[10] = Cytotoxicity against mouse AML-12 cells assessed as cell viability at 50 ug/ml after 24 hrs by MTT assay; type: cell-based; conditions: read-out: Activity; method in brief: as §2
Candida albicans = test: Antifungal activity against Candida albicans MTCC 227 at 20 ug/ml after 48 hrs by cup plate method; type: functional, organism-based
Method in brief: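 Agar well (cup plate) diffusion on potato dextrose agar 39 g/L. Compounds dissolved in DMSO and loaded into 6 mm wells. Incubated at 28 ± 2 °C for 48 h. Inhibition zone diameter measured to the nearest millimetre, three replicates per treatment. DMSO solvent as negative control, amphotericin B as positive control.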

Aspergillus niger = test: Antifungal activity against Aspergillus niger at 20 ug/ml after 48 hrs by cup plate method; type: functional, organism-based
Method in brief: (§3)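 Agar well (cup plate) diffusion on potato dextrose agar 39 g/L, with compounds dissolved in DMSO. Plates were incubated at 28 ± 2 °C for 48 h and inhibition zones measured to the nearest mm. Three replicates per treatment. Amphotericin B positive control; solvent control included.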

Aspergillus sp. = test: Antifungal activity against Aspergillus sp. at 20 ug/ml after 48 hrs by cup plate method; type: functional, organism-based; method in brief: as §3

CO[C@H]1/C=C/O[C@@]2(C)Oc3c(C)c(O)c4c(O)c(c(/C=N/N5CCN(C)CC5)c(O)c4c3C2=O)NC(=O)/C(C)=C\C=C\[C@H](C)[C@H](O)[C@@H](C)[C@@H](O)[C@@H](C)[C@H](OC(C)=O)[C@@H]1C [RIFAMPIN]
MIC [1]: 0.25 µg/mL (≈ 0.304 µM) | log10cfu [2]: 3.8

O=[N+]([O-])c1ccc(/C=N/NC2=NS(=O)(=O)c3ccccc3N2c2ccccc2)o1
viability at 24 h, 2 ug/ml [3]: 2.4% | viability at 24 h, 10 ug/ml [4]: 9.1% | log10cfu [5]: 4.8 | viability at 24 h, 25 ug/ml [6]: 8.5% | viability at 24 h, 5 ug/ml [7]: 9% | viability at 24 h, 100 ug/ml [8]: 14.9% | log10cfu [9]: 2 | viability at 24 h, 50 ug/ml [10]: 8.7%

NYSTATIN
inhibition zone (IZ) (Candida albicans): inactive | inhibition zone (IZ) (Aspergillus niger): 26 mm | inhibition zone (IZ) (Aspergillus sp.): 16 mm
